# According to ChEMBL document CHEMBL4014341, “Discovery of a Human Neuromedin U Receptor 1-Selective Hexapeptide Agonist with Enhanced Serum Stability” (J Med Chem, 2017):
# Peptide text beside a SMILES is read from it.
# Target: T1, Neuromedin-U receptor 1 (Homo sapiens, UniProt Q9HB89)
# T1 sequence (Q9HB89 whole entry): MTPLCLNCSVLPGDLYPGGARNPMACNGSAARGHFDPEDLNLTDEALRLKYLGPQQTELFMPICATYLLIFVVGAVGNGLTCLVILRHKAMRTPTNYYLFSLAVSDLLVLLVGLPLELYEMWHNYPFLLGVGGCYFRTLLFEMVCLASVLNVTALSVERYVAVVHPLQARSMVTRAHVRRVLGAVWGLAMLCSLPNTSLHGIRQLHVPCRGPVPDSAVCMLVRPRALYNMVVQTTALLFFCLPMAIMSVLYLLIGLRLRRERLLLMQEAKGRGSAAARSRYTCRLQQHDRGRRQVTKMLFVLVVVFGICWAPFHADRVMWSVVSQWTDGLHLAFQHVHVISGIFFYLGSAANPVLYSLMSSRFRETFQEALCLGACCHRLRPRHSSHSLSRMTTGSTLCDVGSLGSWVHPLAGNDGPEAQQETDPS
# Experiment: Agonist activity at human NMUR1 expressed in CHO cells assessed as induction of Ca2+ flux after 18 hrs by Fluo-4 AM dye based FLIPR assay
# Format: functional, cell-based
# Method in brief: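 CHO cells stably expressing human NMUR1 or NMUR2 were seeded at 2.0 × 10^4/well. After 18 h they were loaded 40 min with 4 μM Fluo-4 AM in HBSS/10 mM HEPES/2.5 mM probenecid pH 7.4 with 1% FCS, then washed. Peptides in buffer with 0.05% BSA/0.001% Triton X-100 were tested at 10−12−10−6 M in triplicate. Calcium flux was read by FLIPR from the maximal value, and EC50 was obtained by curve fitting.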
compound,measurement,value
CC(C)C[C@H](NC(=O)[C@H](Cc1ccccc1)NC(=O)[C@H](Cc1ccc(O)cc1)NC(=O)CNC(=O)[C@H](CCCNC(=N)N)NC(=O)[C@H](CO)NC(=O)[C@H](CCC(N)=O)NC(=O)[C@H](CO)NC(=O)[C@H](C)NC(=O)[C@H](Cc1ccccc1)NC(=O)[C@@H]1CCCN1C(=O)[C@H](CO)NC(=O)[C@H](CCC(N)=O)NC(=O)[C@H](Cc1ccccc1)NC(=O)[C@H](CCC(=O)O)NC(=O)[C@H](CCC(=O)O)NC(=O)[C@H](CC(=O)O)NC(=O)[C@@H](NC(=O)[C@H](CCCNC(=N)N)NC(=O)[C@@H](N)Cc1ccccc1)C(C)C)C(=O)N[C@@H](Cc1ccccc1)C(=O)N[C@@H](CCCNC(=N)N)C(=O)N1CCC[C@H]1C(=O)N[C@@H](CCCNC(=N)N)C(=O)N[C@@H](CC(N)=O)C(N)=O (H-FRVDEEFQSPFASQSRGYFLFRPRN-NH2),EC50,0.17 nM
